Measurements as given in ChEMBL document CHEMBL4014306, “Pyrazolopyrimidines as Potent Stimulators for Transient Receptor Potential Canonical 3/6/7 Channels” (J Med Chem, 2017).
Activity calls are given as the source filed them. The calls are words filed in the database; no cut-off is given here.

Key:
Assay type in all cases: cell-based
Rattus norvegicus = species: Rattus norvegicus; assay: Agonist activity at TRPC6 in rat primary glomerular mesangial cells assessed as increase in intracellular calcium level at 1 uM in presence of TRPC inhibitor […] by Fluo4-AM dye-based fluorescence assay
How it was run: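 Rat glomerular mesangial cells, isolated by graded sieving from male Sprague–Dawley rats, collagenase-digested, cultured in RPMI 1640 with 17% FBS. Grown overnight on coverslips, then loaded with 10 μM Fluo4-AM and 0.02% pluronic F-127 for 1 h at 37 °C in 1 mM Ca2+ saline, pH 7.4. Compound at 1 μM. Confocal imaging, ex 488/em 515 nm, read as F/F0. For the 2-APB condition, 30 μM 2-APB for 2 min beforehand and kept during compound application.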

[1] = target: T1, Short transient receptor potential channel 7 (Homo sapiens) (UniProt Q9HCX4); assay: Agonist activity at human TRPC7 expressed in HEK293 cells assessed as increase in membrane depolarization measured for 2.5 mins in presence of 2 mM Ca2+ by FLIPR membrane potential dye-based fluorescence assay
T1 sequence (whole entry): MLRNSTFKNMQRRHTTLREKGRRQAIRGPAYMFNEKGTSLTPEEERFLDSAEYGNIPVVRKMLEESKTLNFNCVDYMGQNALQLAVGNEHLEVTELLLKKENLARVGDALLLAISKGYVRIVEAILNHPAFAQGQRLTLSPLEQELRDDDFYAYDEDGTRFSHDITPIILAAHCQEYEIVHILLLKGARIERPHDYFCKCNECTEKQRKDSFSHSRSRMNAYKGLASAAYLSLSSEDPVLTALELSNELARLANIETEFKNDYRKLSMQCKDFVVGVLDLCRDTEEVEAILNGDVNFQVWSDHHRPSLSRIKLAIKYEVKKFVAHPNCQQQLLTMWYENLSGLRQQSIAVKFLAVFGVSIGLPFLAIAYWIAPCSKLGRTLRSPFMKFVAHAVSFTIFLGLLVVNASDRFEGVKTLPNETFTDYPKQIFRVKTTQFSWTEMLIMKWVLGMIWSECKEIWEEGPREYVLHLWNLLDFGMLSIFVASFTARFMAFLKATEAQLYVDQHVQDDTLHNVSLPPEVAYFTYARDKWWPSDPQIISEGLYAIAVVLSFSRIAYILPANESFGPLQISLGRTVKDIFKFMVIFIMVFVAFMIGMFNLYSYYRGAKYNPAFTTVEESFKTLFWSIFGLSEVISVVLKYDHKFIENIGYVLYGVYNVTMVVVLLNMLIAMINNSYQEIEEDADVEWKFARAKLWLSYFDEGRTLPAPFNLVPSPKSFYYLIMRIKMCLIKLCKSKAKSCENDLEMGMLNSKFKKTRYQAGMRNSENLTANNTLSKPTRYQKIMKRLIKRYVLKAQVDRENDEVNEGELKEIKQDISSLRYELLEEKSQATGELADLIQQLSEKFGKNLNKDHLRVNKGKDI

HEK293 = assay: Induction of membrane potential depolarization in HEK293 cells measured for 2.5 mins by FLIPR assay; conditions: human, hek293, 2.5 min
How it was run: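 Parental HEK293 cells on a FlexStation at 32 °C, loaded with Fluo4-AM or FMP dye, in 2 mM Ca2+ extracellular saline, pH 7.4. Compound added and fluorescence read as F/F0.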

[2] = target: T2, Short transient receptor potential channel 3 (Homo sapiens) (UniProt Q13507); assay: Agonist activity at human TRPC3 expressed in HEK293 cells assessed as induction of membrane depolarization measured for 2.5 mins in presence of 2 mM Ca2+ by FLIPR membrane potential dye-based fluorescence assay
T2 sequence (whole entry): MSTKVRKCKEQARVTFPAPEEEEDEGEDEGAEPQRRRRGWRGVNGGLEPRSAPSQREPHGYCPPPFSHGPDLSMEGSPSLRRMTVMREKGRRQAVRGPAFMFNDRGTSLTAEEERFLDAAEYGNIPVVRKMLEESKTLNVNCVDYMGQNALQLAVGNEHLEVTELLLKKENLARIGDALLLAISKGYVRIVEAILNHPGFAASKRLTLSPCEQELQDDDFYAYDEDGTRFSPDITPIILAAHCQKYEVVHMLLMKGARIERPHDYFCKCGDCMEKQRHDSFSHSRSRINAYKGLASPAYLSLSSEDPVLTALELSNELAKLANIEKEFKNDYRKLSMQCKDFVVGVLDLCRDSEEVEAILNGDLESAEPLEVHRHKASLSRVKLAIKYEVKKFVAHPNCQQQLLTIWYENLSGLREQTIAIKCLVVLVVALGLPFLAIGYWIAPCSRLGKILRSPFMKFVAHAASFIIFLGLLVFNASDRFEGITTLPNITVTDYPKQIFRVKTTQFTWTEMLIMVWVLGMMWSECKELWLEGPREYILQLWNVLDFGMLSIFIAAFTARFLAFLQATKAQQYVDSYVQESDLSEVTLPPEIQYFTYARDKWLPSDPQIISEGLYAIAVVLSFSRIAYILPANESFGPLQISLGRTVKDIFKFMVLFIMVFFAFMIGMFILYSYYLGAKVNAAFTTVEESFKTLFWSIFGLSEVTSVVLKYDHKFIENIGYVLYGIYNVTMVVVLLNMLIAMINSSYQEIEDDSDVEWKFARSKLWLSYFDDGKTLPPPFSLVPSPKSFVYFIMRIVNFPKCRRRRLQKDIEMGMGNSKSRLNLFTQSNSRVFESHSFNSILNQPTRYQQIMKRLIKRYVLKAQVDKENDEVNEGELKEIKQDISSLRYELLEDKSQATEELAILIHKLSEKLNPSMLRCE
How it was run: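 HEK293 cells stably expressing human TRPC3, run on a FlexStation at 32 °C. Loaded with FMP dye, or Fluo-type Ca2+ dye with 2 mM probenecid. Extracellular NaCl/HEPES saline, pH 7.4, with 2 mM Ca2+ (standard) or 0.5 mM Ca2+. Read as F/F0. In 0.5 mM Ca2+, FMP EC50 from a Hill fit, n = 6.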

[3] = target: T1, Short transient receptor potential channel 7 (Homo sapiens); assay: (§1) Agonist activity at human TRPC7 receptor expressed in HEK293 cells assessed as induction of channel current in presence of 0.1 mM Ca2+ by whole cell patch-clamp method
How it was run: (§2)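 Whole-cell voltage clamp on doxycycline-induced stable HEK293 TRPC7 cells. Pipette (mM): 110 CsCl, 10 HEPES, 10 BAPTA, 1 MgCl2, 4.77 CaCl2 (400 nM free Ca2+), pH 7.2. Bath has 0.1 mM CaCl2, and compound is perfused in bath at increasing concentrations. Ramps run from +100 to −100 mV (100 ms) every 1 s from a 0 mV hold.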

[4] = target: T3, Short transient receptor potential channel 7 (Homo sapiens, UniProt Q9HCX4); assay: as §1; how it was run: as §2
T3 sequence (Q9HCX4 whole entry): T1 sequence (whole entry)

[5] = Selectivity ratio of EC50 for mouse TRPC6 expressed in HEK293 cells co-expressing Gq11-PLCbeta fused M5 receptor assessed as increase in intracellular calcium level to EC50 for human TRPC3 expressed in HEK293 cells assessed as induction of membrane depolarization in presence of 0.5 mM Ca2+

## Cc1nn2c(O)cc(C3CCN(C(=O)OCc4ccccc4)CC3)nc2c1-c1ccc(F)cc1
Rattus norvegicus
  Activity: inactive

## CCOC(=O)N1CCC(c2cc(O)n3nc(C)c(-c4ccc(F)cc4)c3n2)CC1
[1]
  Activity: Active
HEK293
  Activity: Non-Toxic
[2]
  Activity: inactive
[3]
  Activity: Dose-dependent effect
[4]
  EC50: 1130 nM

## CCOC(=O)N1CCC(c2cc(O)n3nc(C)c(-c4ccc(C(F)(F)F)cc4)c3n2)CC1
[5]
  Ratio EC50: > 70
